Laboratory results: paper PMC10957407 (Food Chemistry: X, 2024)
In brackets after ≈: the same amount, converted by molar mass.

Assays:
1-D6 = test: icELISA with mAb 1-D6; assay type: binding, Balb/c mice; details: for CR: CR%=IC50 6-GG/IC50 test compound x100%
Summary of the method: (§1)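 Ascites-derived mAbs (caprylic acid–ammonium sulfate purified) from female Balb/c mice immunized with hapten–BSA. Plates coated with hapten–OVA in carbonate buffer (0.5 mol L−1, pH 9.6), blocked with 5% skim milk, washed with PBST, and detected with goat anti-mouse IgG-HRP; reaction stopped with 2 mol L−1 H2SO4. Analyte stocks (1 mg/mL, 70% methanol) were diluted in 10% methanol-PBS. IC50 values were fitted, and cross-reactivity was calculated for capsaicinoids, gingerol derivatives and eight other compounds.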

1-G12 = test: icELISA with mAb 1-G12; assay type: binding, Balb/c mice; details: for CR: CR%=IC50 6-GG/IC50 test compound x100%
Summary of the method: as §1

1-F12 = test: icELISA with mAb 1-F12; assay type: binding, Balb/c mice; details: for CR: CR%=IC50 6-GG/IC50 test compound x100%
Summary of the method: as §1

6-AT6 = test: icELISA with mAb 6-AT6; assay type: binding
4-AT4 = test: icELISA with mAb 4-AT4; assay type: binding
2-LD2 = test: icELISA with mAb 2-LD2; assay type: binding
3-LD3 = test: icELISA with mAb 3-LD3; assay type: binding
5-3H1 = test: icELISA with mAb 5-3H1; assay type: binding
5-D8 = test: icELISA with mAb 5-D8; assay type: binding
[1] = mAb 1-D6, specific evaluation (Table 1, Fig. 3C)
[2] = mAb 1-G12, specific evaluation (Table 1, Fig. 3D)
[3] = mAb 1-F12, specific evaluation (Table 1, Fig. 3B)

COc1cc(/C=C/C(=O)O)ccc1O [Ferulic acid]
IC50 (1-D6; [1]): 1.92736 µg/mL (≈ 9.93 µM) | CR (1-D6; mAb 1-D6): 3.07% | CR (1-G12; mAb 1-G12): <14.01% | CR (1-F12; mAb 1-F12): <12.66%

CCCCC[C@H](O)CC(=O)CCc1ccc(O)c(OC)c1 [Hapten 6-GG, 6-gingerol]
IC50 (6-AT6; coating antigen Hapten 1-OVA): >4 µg/mL | IC50 (6-AT6; coating antigen Hapten 2-OVA): >4 µg/mL | IC50 (6-AT6; coating antigen Hapten 3-OVA): >4 µg/mL | IC50 (6-AT6; coating antigen Hapten 4-OVA): >4 µg/mL | IC50 (6-AT6; coating antigen Hapten 5-OVA): 0.42562 µg/mL (≈ 1.45 µM) | IC50 (6-AT6; coating antigen Hapten 6-OVA): >4 µg/mL | IC50 (4-AT4; coating antigen Hapten 1-OVA): 0.00493 µg/mL (≈ 0.0167 µM) | IC50 (4-AT4; coating antigen Hapten 2-OVA): >4 µg/mL | IC50 (4-AT4; coating antigen Hapten 3-OVA): >4 µg/mL | IC50 (4-AT4; coating antigen Hapten 4-OVA): >4 µg/mL | IC50 (4-AT4; coating antigen Hapten 5-OVA): 0.48165 µg/mL (≈ 1.64 µM) | IC50 (2-LD2; coating antigen Hapten 1-OVA): 0.02479 µg/mL (≈ 0.0842 µM) | IC50 (2-LD2; coating antigen Hapten 2-OVA): 1.43616 µg/mL (≈ 4.88 µM) | IC50 (2-LD2; coating antigen Hapten 3-OVA): 0.00178 µg/mL (≈ 0.00605 µM) | IC50 (2-LD2; coating antigen Hapten 4-OVA): 0.00101 µg/mL (≈ 0.00343 µM) | IC50 (3-LD3; coating antigen Hapten 2-OVA): 1.82165 µg/mL (≈ 6.19 µM) | IC50 (3-LD3; coating antigen Hapten 3-OVA): 2.18232 µg/mL (≈ 7.41 µM) | IC50 (3-LD3; coating antigen Hapten 4-OVA): 0.27108 µg/mL (≈ 0.921 µM) | IC50 (1-D6; coating antigen Hapten 1-OVA, mAb 1-D6): 0.05917 µg/mL (≈ 0.201 µM) | IC50 (1-D6; coating antigen Hapten 2-OVA, mAb 1-D6): 1.14733 µg/mL (≈ 3.9 µM) | IC50 (1-D6; coating antigen Hapten 3-OVA, mAb 1-D6): 0.02778 µg/mL (≈ 0.0944 µM) | IC50 (1-D6; coating antigen Hapten 4-OVA, mAb 1-D6): 0.29753 µg/mL (≈ 1.01 µM) | IC50 (1-D6; coating antigen Hapten 5-OVA, mAb 1-D6): 0.13286 µg/mL (≈ 0.451 µM) | IC50 (1-D6; coating antigen Hapten 6-OVA, mAb 1-D6): 0.15056 µg/mL (≈ 0.511 µM) | IC50 (1-D6; [1]): 0.05917 µg/mL (≈ 0.201 µM) | CR (1-D6; mAb 1-D6): 100.00% | IC50 (1-G12; coating antigen Hapten 1-OVA, mAb 1-G12): 0.56059 µg/mL (≈ 1.9 µM) | IC50 (1-G12; coating antigen Hapten 2-OVA, mAb 1-G12): >4 µg/mL | IC50 (1-G12; coating antigen Hapten 3-OVA, mAb 1-G12): >4 µg/mL | IC50 (1-G12; coating antigen Hapten 4-OVA, mAb 1-G12): 0.41084 µg/mL (≈ 1.4 µM) | IC50 (1-G12; coating antigen Hapten 5-OVA, mAb 1-G12): 0.19553 µg/mL (≈ 0.664 µM) | IC50 (1-G12; coating antigen Hapten 6-OVA, mAb 1-G12): 0.28444 µg/mL (≈ 0.966 µM) | IC50 (1-G12; [2]): 0.56059 µg/mL (≈ 1.9 µM) | CR (1-G12; mAb 1-G12): 100.00% | IC50 (5-3H1; coating antigen Hapten 1-OVA): 0.03897 µg/mL (≈ 0.132 µM) | IC50 (5-3H1; coating antigen Hapten 2-OVA): >4 µg/mL | IC50 (5-3H1; coating antigen Hapten 3-OVA): >4 µg/mL | IC50 (5-3H1; coating antigen Hapten 4-OVA): 1.06282 µg/mL (≈ 3.61 µM) | IC50 (5-3H1; coating antigen Hapten 5-OVA): 0.67041 µg/mL (≈ 2.28 µM) | IC50 (5-D8; coating antigen Hapten 1-OVA): 0.02328 µg/mL (≈ 0.0791 µM) | IC50 (5-D8; coating antigen Hapten 2-OVA): >4 µg/mL | IC50 (5-D8; coating antigen Hapten 3-OVA): >4 µg/mL | IC50 (5-D8; coating antigen Hapten 4-OVA): 1.03007 µg/mL (≈ 3.5 µM) | IC50 (5-D8; coating antigen Hapten 5-OVA): 1.03651 µg/mL (≈ 3.52 µM) | IC50 (1-F12; coating antigen Hapten 1-OVA, mAb 1-F12): 0.50623 µg/mL (≈ 1.72 µM) | IC50 (1-F12; coating antigen Hapten 2-OVA, mAb 1-F12): >4 µg/mL | IC50 (1-F12; coating antigen Hapten 3-OVA, mAb 1-F12): >4 µg/mL | IC50 (1-F12; coating antigen Hapten 4-OVA, mAb 1-F12): 0.40126 µg/mL (≈ 1.36 µM) | IC50 (1-F12; coating antigen Hapten 5-OVA, mAb 1-F12 (optimal combination)): 0.12283 µg/mL | IC50 (1-F12; coating antigen Hapten 6-OVA, mAb 1-F12): 0.63169 µg/mL (≈ 2.15 µM) | IC50 (1-F12; [3]): 0.50623 µg/mL (≈ 1.72 µM) | CR (1-F12; mAb 1-F12): 100.00%

COc1ccc(/C=C/C(=O)O)cc1O [IsoFerulic acid]
IC50 (1-D6; [1]): 2.12807 µg/mL (≈ 11 µM) | CR (1-D6; mAb 1-D6): 2.78% | IC50 (1-G12; [2]): >4 µg/mL | CR (1-G12; mAb 1-G12): <14.01% | IC50 (1-F12; [3]): >4 µg/mL | CR (1-F12; mAb 1-F12): <12.66%

COc1cc(/C=C/C(=O)O)ccc1O [Trans-Ferulic acid]
IC50 (1-D6; [1]): >4 µg/mL | CR (1-D6; mAb 1-D6): <1.48% | IC50 (1-G12; [2]): >4 µg/mL | CR (1-G12; mAb 1-G12): <14.01% | IC50 (1-F12; [3]): >4 µg/mL | CR (1-F12; mAb 1-F12): <12.66%

COc1cc(C(=O)O)ccc1O [Vanillic acid]
IC50 (1-D6; [1]): 1.7172 µg/mL (≈ 10.2 µM) | CR (1-D6; mAb 1-D6): 3.45% | IC50 (1-G12; [2]): >4 µg/mL | CR (1-G12; mAb 1-G12): <14.01% | IC50 (1-F12; [3]): >4 µg/mL | CR (1-F12; mAb 1-F12): <12.66%

COc1cc(C=O)ccc1O [Vanillin]
IC50 (1-D6; [1]): 1.98161 µg/mL (≈ 13 µM) | CR (1-D6; mAb 1-D6): 2.99% | IC50 (1-G12; [2]): >4 µg/mL | CR (1-G12; mAb 1-G12): <14.01% | IC50 (1-F12; [3]): >4 µg/mL | CR (1-F12; mAb 1-F12): <12.66%
